From PubChem BioAssay
The list is not random: actives were taken first. Their share in the collection is about 2.2%.
EBI2 block – EBI2 receptor antagonists, beta-arrestin recruitment, primary screen, cell-based, luminescence, 7a,25-OHC stimulation, uHTS; actives 0.81% (n = 360,000); 7a,25-OHC stimulated; inhibition, % at 5 µM; AID 651636, 2012; in the data active = inhibition above about 38%;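 also: enzyme fragment complementation signal reports receptor beta-arrestin coupling in cells; 0% = agonist plus DMSO wells and 100% = wells without agonist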
APJ antagonist – antagonists of human apelin receptor APJ, primary screen, CHO-K1 cells, beta-arrestin complementation, luminescence; P35414; inhibition, % at 20 µM; actives 0.32% (n = 330,000);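 active = inhibition above about 40% at 20 µM, limit read from the data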;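 also: cells challenged with 10 nM apelin-13 agonist together with compound; plate controls were apelin-13 plus DMSO wells for no effect and DMSO wells lacking apelin-13 for full effect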
HTR2A ag – mouse Htr2a agonists via beta-arrestin recruitment, primary screen, cell-based, luminescence. actives 0.66% (n = 360,000). activation, % at 7.6 µM. 5-hydroxytryptamine receptor 2A (Mus musculus), P35363. CHO-K1 mHTR2A beta-arrestin complementation; percent of 30 µM serotonin response;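 active = activation above a run cutoff, the mean activation of all tested compounds plus 3 SD, cut at about 14% in these data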;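 also: 0% = plate median of compound wells and 100% = 30 µM serotonin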
CCR6 antagonist – CCR6 receptor antagonists, primary screen, cell-based, CHO-K1, luminescence, beta-arrestin, uHTS | CHO-K1 CCR6 PathHunter beta-arrestin, CCL20-stimulated | inhibition, % at 20 µM | actives 0.49% (n = 340,000);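 active = compounds whose inhibition of the agonist-driven luminescence signal at 20 µM reaches about 50%, limit read from the data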;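 also: cells stimulated with CCL20 at 14 nM final; plate controls were DMSO with CCL20 for no effect and DMSO without agonist for full effect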
Target sequence (P51684 whole entry, looked up): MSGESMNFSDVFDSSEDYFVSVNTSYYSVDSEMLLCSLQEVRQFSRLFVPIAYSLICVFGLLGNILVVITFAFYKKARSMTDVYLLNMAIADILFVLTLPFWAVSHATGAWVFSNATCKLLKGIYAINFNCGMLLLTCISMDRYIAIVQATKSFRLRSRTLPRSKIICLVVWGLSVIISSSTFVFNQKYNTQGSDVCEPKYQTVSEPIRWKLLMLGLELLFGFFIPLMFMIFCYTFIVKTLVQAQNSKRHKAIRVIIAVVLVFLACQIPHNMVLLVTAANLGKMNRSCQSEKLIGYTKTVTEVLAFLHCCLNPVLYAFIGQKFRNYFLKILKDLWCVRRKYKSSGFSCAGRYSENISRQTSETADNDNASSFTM
APJ ag – agonists of human apelin receptor APJ, primary screen, CHO-K1 cells, PathHunter beta-arrestin, luminescence. actives 0.11% (n = 330,000). activation, % at 20 µM. AID 2520, 2010. 0% DMSO wells, 100% apelin. P35414;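 active = activation more than six SD over the plate average, tested at 20 µM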;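 also: 0% = DMSO alone and 100% = apelin-13 at 10 nM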
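Assay system: engineered CHO-K1 APJ arrestin reporter cells; Amount: 1000 CHO-K1 reporter cells seeded per well; Dosing: one dose, 20 µM compound, 1% DMSO; Times: compound stimulation 90 min at 25 °C, detection 60 min; Measured by: luminescent beta-gal fragment complementation, chemiluminescent substrate; Read-out: APJ–arrestin association signal; Controls: DMSO vs Apelin-13 10 nM.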
CXCR6 inh – CXCR6 receptor inhibitors, primary screen, cell-based, beta-arrestin, luminescence, CHO-K1 PathHunter, 1536-well; C-X-C chemokine receptor type 6 (Homo sapiens), O00574; inhibition, % at 20 µM; actives 0.36% (n = 360,000); in the data active = inhibition above about 34%, passing the limit was not always enough;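 also: antagonist mode with CXCL16 agonist at 10 nM final; 0% = 10 nM CXCL16 with DMSO and 100% = unstimulated wells without agonist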
OPRM1 ag – OPRM1 agonists via beta-arrestin recruitment, confirmation, counter-screen for mouse HTR2A agonist project, cell-based, luminescence, single concentration; actives 5.3% (n = 2,300); shares compounds with HTR2A ag; activation, % at 9.3 µM; U2OS OPRM1 beta-arrestin PathHunter; DMSO 0%, DAMGO 9.3 µM 100%;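 active = mean activation above the mean of DMSO-only wells plus 3 SD, cut at about 0.5% in these data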
m5-HT2A ag conf – mouse HTR2A agonists, beta-arrestin recruitment, confirmation, cell-based, luminescence, CHO-K1 PathHunter, triplicate | actives 19% (n = 2,300) | DMSO 0%, 30 µM serotonin 100% | activation, % at 7.6 µM | shares compounds with HTR2A ag;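 active = mean activation across triplicates above the hit threshold derived in the original primary screen, cut at about 15% in these data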
Numbers without * were called inactive; nt = no result shown.

SMILES	EBI2 block	APJ antagonist	HTR2A ag	CCR6 antagonist	APJ ag	CXCR6 inh	OPRM1 ag	m5-HT2A ag conf
OCC1(Cc2ccc(Cl)cc2)CCN(CC2CC=CCC2)CC1 (stereo not given)	1	-4	15*	0	-2	5	0	14
CC1CCCN(C2(O)C(=O)Nc3ccc([N+](=O)[O-])cc32)C1 (stereo not given)	-3	11	17*	-2	-4	-1	-1	-2
CCN(CC)C1CCN(C(=O)c2cc(COc3ccc(-n4cncn4)cc3)on2)C1 (stereo not given)	-9	-2	16*	14	5	2	-1	-3
CC(=O)c1cccc(OCC(O)CNCC2COc3ccccc3O2)c1 (stereo not given)	3	10	26*	-1	-2	2	0	59*
COc1ccc(N(CC(=O)NCCSCc2cccc(Cl)c2)S(C)(=O)=O)cc1Cl	15	9	-5	16	0	-2	nt	nt
Cn1nc(-c2ccccc2)cc1NC(=O)[C@@H]1O[C@H](CO)[C@H](O)[C@H](O)[C@H]1O	-1	nt	1	nt	nt	1	nt	nt
CC(C)(C)C(=O)c1c(N)[nH]c(C(=O)c2ccccc2)c1-c1c(F)cccc1F	4	nt	5	nt	nt	4	nt	nt
C=CCOC(=O)COc1ccc2c3c(c(=O)oc2c1)CCCC3	-1	nt	16*	nt	nt	-4	-1	-3
O=C(NCCC1=CCCCC1)C(=O)NCC(c1ccco1)N1CCN(c2ccccc2)CC1 (stereo not given)	11	2	-2	15	-1	2	nt	nt
Cc1ccccc1Nc1nc(-c2sc(NC(=O)c3ccco3)nc2C)cs1	-1	12	19*	8	-2	4	0	1
O=C(NC1CCCC1)c1cccc(S(=O)(=O)N2CCCCC2)c1	-5	-9	16*	1	0	12	0	10
COC(=O)[C@@]1(C)[C@H]2C(=O)N(C)C(=O)[C@H]2[C@H]2CN=C(SCc3ccccc3)N21	-8	nt	17*	-1	nt	-5	-1	-4
O=C(NNC(=S)Nc1ccc(F)cc1)c1cccc([N+](=O)[O-])c1	8	16	0	-5	2	-2	nt	nt
CC(C(=O)NCCS(=O)(=O)c1ccc(Cl)cc1)S(=O)(=O)c1ccc(Cl)cc1 (stereo not given)	7	10	-6	6	-4	-3	nt	nt
Cc1cc(Cl)ccc1C(=O)C1CCCN(C(=O)c2cc(C(C)C)no2)C1 (stereo not given)	0	2	46*	-1	-4	2	0	-5
CS(=O)(=O)c1ccc(-n2nnc3ccccc32)c([N+](=O)[O-])c1	-4	-35	1	-16	4	6	nt	nt
Nc1nc2ccc(Cl)cc2cc1C(=O)NCCc1c[nH]c2ccccc12	-6	nt	2	nt	nt	-8	nt	nt
O=C(Nc1ccc(F)cc1)C(c1cc2ccccc2o1)N1CCN(CC(=O)N2CCCC2)CC1 (stereo not given)	-1	nt	27*	nt	nt	nt	-1	-5
COc1ccc(C2=CC(c3ccc(F)cc3)n3nnnc3N2)cc1 (stereo not given)	6	0	2	15	-5	-4	nt	nt
CN(C)S(=O)(=O)NC(=O)C1=C(N2CCCC2)COC1=O	7	-2	23*	-2	2	3	-1	-4
COc1cc2c(c(OC)c1OC)-c1ccc(OC)c(=O)cc1C(NC(C)=O)CC2 (stereo not given)	-19	18	9	5	-3	4	nt	nt
Cc1cccc(CCNC(=O)C2CCCN(S(=O)(=O)c3cnc[nH]3)C2)c1 (stereo not given)	-4	-7	15*	0	0	-2	-1	-5
CC1(C)CC(=O)C2=C(C1)NC(=O)CC2	-2	nt	5	nt	nt	-2	nt	nt
Cc1cc(OCC(=O)OCC(=O)NCc2ccco2)ccc1Cl	-2	3	15*	4	-4	4	-1	-2
O=C(c1ccccc1)N1CCN(c2ncnc3c2cnn3-c2ccccc2)CC1	-5	12	-3	3	7	-6	nt	nt
SMILES	EBI2 block	APJ antagonist	HTR2A ag	CCR6 antagonist	APJ ag	CXCR6 inh	OPRM1 ag	m5-HT2A ag conf
CC(NC(=O)Nc1nnc(C(F)(F)F)s1)(C(F)(F)F)C(F)(F)F	-10	14	16*	4	0	-13	0	14
CCCCN(C(=O)c1cccc2c(=O)c(C)c(-c3ccccc3)oc12)c1ccccc1	18	nt	38*	17	nt	12	0	10
CCS(=O)(=O)c1ccc(N=Nc2ccc(O)c3ncccc23)c(OC)c1	-1	20	-4	45	-4	35	nt	nt
CSCCC(C(=O)Nc1c(C)cccc1C)n1c(COc2ccc(C)cc2)nc2ccccc21 (stereo not given)	11	nt	-5	nt	nt	nt	nt	nt
Cc1ccc(/C=N/NC(=O)CN2C(=O)CSc3ccccc32)o1	-1	4	20*	-3	0	-3	-1	-3
CSc1cccc(NC(=S)N(CCCN2CCCC2)Cc2cccs2)c1	8	6	43*	29	-5	13	-1	15*
Cc1cccn2c(=O)c3cc(C(=O)NC4CCCC4)c(=N)n(Cc4ccc(F)cc4)c3nc12	22	14	1	11	-2	11	nt	nt
COc1cccc(CNC(=O)[C@@H]2CCCN2C(=O)OC(C)(C)C)c1	-4	nt	1	nt	nt	2	nt	nt
COC(=O)c1c(NC2=NS(=O)(=O)c3ccccc32)sc2c1CCC(C(C)(C)C)C2 (stereo not given)	0	nt	1	27	nt	13	nt	nt
C[C@H](NC(=O)c1[nH]cnc1C(=O)Nc1ccc(CNC(=O)OC(C)(C)C)cc1)C(=O)OC(C)(C)C	-27	2	19*	-10	2	-15	0	2
CCOC(=O)c1c2c(n(Cc3ccccc3)c1C)C(=O)C(=O)c1ccccc1-2	-14	nt	15*	43	nt	14	1.8*	9
COC(=O)[C@H]1C[C@H](OC(=O)Nc2c(C)noc2C)[C@@]2(O)CN(S(=O)(=O)c3ccc(C)cc3)CC2[C@H]1C(=O)OC (stereo not given in full)	-7	nt	16*	nt	nt	-2	0	-2
COc1cc2oc(=O)cc(CN3CCN(c4ccc(Cl)c(Cl)c4)CC3)c2cc1Cl	19	nt	25*	nt	nt	6	-1	9
Cc1cc(NS(=O)(=O)c2ccc(NC(=S)NC(=O)c3ccc(F)cc3)cc2)no1	-9	-9	-1	22	-1	14	nt	nt
